Test results: ChEMBL document CHEMBL4052793, “Synthesis and Biological Evaluation of Paclitaxel and Camptothecin Prodrugs on the Basis of 2-Nitroimidazole” (ACS Med Chem Lett, 2017)

What was measured:
NCI-H460 [1] = assay: Cytotoxicity against human NCI-H460 cells assessed as growth reduction under hypoxic condition after 72 hrs by MTT assay; type: functional, cell-based; settings: NCI-H460, 72 h
In short: (§1)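 H460 lung and HT29 colon carcinoma cells exposed to a range of compound concentrations for 72 h, either in air (normoxic) or under hypoxia (94% N2, 5% CO2, 1% O2). Viability/proliferation read by MTT; IC50 for proliferation inhibition.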

[2] = Selectivity ratio, IC50 for human H460 cells under normoxic condition to IC50 for human H460 cells under hypoxic condition; type: functional
[3] = Half life in ABS buffer at 10 uM at pH 5.0 by HPLC method; type: physicochemical
HT-29 [4] = assay: Cytotoxicity against human HT-29 cells assessed as growth reduction under normoxic condition after 72 hrs by MTT assay; type: functional, cell-based; settings: HT-29, 72 h; in short: as §1
HT-29 [5] = assay: Cytotoxicity against human HT-29 cells assessed as growth reduction under hypoxic condition after 72 hrs by MTT assay; type: functional, cell-based; settings: HT-29, 72 h; in short: as §1
[6] = Prodrug conversion in Pd/C assessed as 2-aminoimidazole intermediate of 3C-PTX formation at 1 mg after 2 hrs in presence of H2 by LC/MS method
In short: (§2)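 Chemical reduction over Pd/C under H2 in THF at 37 °C. Products were analysed to follow release of the parent drug.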

[7] = Drug degradation in human plasma assessed as compound half life at 10 uM by HPLC method; type: ADME, cell-free
In short: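 Incubated in human plasma in vitro; remaining prodrug followed by HPLC over time and half-life derived.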

[8] = Prodrug conversion assessed as Escherichia coli nitroreductase mediated SN38 reduction by measuring half life at 10 uM in presence of NADPH by HPLC method; type: ADME; settings: isolated protein
In short: (§3)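 Prodrugs at 10 μM (1% DMSO) in PBS pH 7.4 incubated at 37 °C with E. coli nitroreductase (50 μg/mL) and NADPH (1 μmol/mL) for up to 1 h. Prodrug loss and active drug release tracked by HPLC.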

[9] = Half life in PBS buffer at 10 uM at pH 7.4 by HPLC method; type: physicochemical
[10] = Prodrug conversion in Pd/C assessed as PTX formation at 1 mg after 2 hrs in presence of H2 by LC/MS method; in short: as §2
Mus musculus = species: Mus musculus; assay: Drug degradation in mouse plasma assessed as compound half life at 10 uM by HPLC method
[11] = Half life in PBS buffer at 10 uM at pH 6.5 by HPLC method; type: physicochemical
NCI-H460 [12] = assay: Cytotoxicity against human NCI-H460 cells assessed as growth reduction under normoxic condition after 72 hrs by MTT assay; type: functional, cell-based; settings: NCI-H460, 72 h; in short: as §1
HT-29 [13] = assay: Selectivity ratio, IC50 for human HT-29 cells under normoxic condition to IC50 for human HT29 cells under hypoxic condition; type: functional
[14] = Prodrug conversion in Pd/C assessed as SN38 formation at 1 mg after 2 hrs in presence of H2 by LC/MS method; in short: as §2
[15] = Prodrug conversion in Pd/C assessed as 2-aminoimidazole intermediate of 3C-SN38 formation at 1 mg after 2 hrs in presence of H2 by LC/MS method; in short: as §2
[16] = Prodrug conversion in Pd/C assessed as 2-aminoimidazole intermediate of 2C-PTX formation at 1 mg after 2 hrs in presence of H2 by LC/MS method; in short: as §2
[17] = Prodrug conversion assessed as Escherichia coli nitroreductase mediated 2-aminoimidazole intermediate of 2C-PTX formation at 10 uM after 1 hr in presence of NADPH by HPLC method; type: ADME; settings: isolated protein; in short: as §3
[18] = Drug level in Pd/C using 1 mg 3C-SN38 assessed as compound formation in presence of H2 after 2 hrs by LC/MS method; in short: as §2
[19] = Drug level in Pd/C treated with 2C-PTX at 1 mg in presence of H2 after 2 hrs by LC/MS method; in short: as §2
[20] = Drug level in Pd/C treated with 3C-PTX at 1 mg in presence of H2 after 2 hrs by LC/MS method; in short: as §2

Structure (SMILES) | IC50 (NCI-H460 [1]) [nM] | Ratio IC50 [2] | half-life at 10 µM [3] [h] | IC50 (HT-29 [4]) [nM] | IC50 (HT-29 [5]) [nM] | half-life at 10 µM [7] [h] | t1/2 [8] | half-life at 10 µM [9] [h] | Drug metabolism [10] | half-life at 10 µM (Mus musculus) [h] | half-life at 10 µM [11] [h] | IC50 (NCI-H460 [12]) [nM] | Ratio IC50 (HT-29 [13]) | other results
CC(=O)O[C@H]1C(=O)[C@@]2(C)[C@H]([C@H](OC(=O)c3ccccc3)[C@]3(O)C[C@H](OC(=O)[C@H](OC(=O)OCCCn4ccnc4[N+](=O)[O-])[C@@H](NC(=O)c4ccccc4)c4ccccc4)C(C)=C1C3(C)C)[C@]1(OC(C)=O)CO[C@@H]1C[C@@H]2O | 18 | 1.17 | > 48 | 290 | 159 | 6 | <= 10 min | 36 | Metabolite detected | 0.917 | 24 | 21 | 1.82 | Drug metabolism [6]: Metabolite detected
CCc1c2c(nc3ccc(O)cc13)-c1cc3c(c(=O)n1C2)COC(=O)[C@@]3(CC)OC(=O)OCCn1ccnc1[N+](=O)[O-] | 63 | 1.44 | > 48 | > 10000 | 9560 | 6 | 0.5 h | > 48 | – | 0.783 | 41 | 91 | >1.05 | –
CCc1c2c(nc3ccc(O)cc13)-c1cc3c(c(=O)n1C2)COC(=O)[C@@]3(CC)OC(=O)OCCCn1ccnc1[N+](=O)[O-] | 99 | 2.03 | 40 | > 10000 | 6020 | 2 | <= 10 min | > 48 | – | 0.617 | > 48 | 201 | >1.67 | Drug metabolism [14]: Metabolite detected; Drug metabolism [15]: Metabolite detected
CC(=O)O[C@H]1C(=O)[C@@]2(C)[C@H]([C@H](OC(=O)c3ccccc3)[C@]3(O)C[C@H](OC(=O)[C@H](OC(=O)OCCn4ccnc4[N+](=O)[O-])[C@@H](NC(=O)c4ccccc4)c4ccccc4)C(C)=C1C3(C)C)[C@]1(OC(C)=O)CO[C@@H]1C[C@@H]2O | 6 | 1.5 | 48 | 140 | 45 | 2 | <= 10 min | 28 | Metabolite detected | 0.333 | 24 | 9 | 3.11 | Drug metabolism [16]: Metabolite detected; Drug metabolism [17]: Metabolite_Notdetected
CCc1c2c(nc3ccc(O)cc13)-c1cc3c(c(=O)n1C2)COC(=O)[C@]3(O)CC [7-ETHYL-10-HYDROXYCAMPTOTHECIN] | 47 | 1.06 | – | 96 | 119 | – | – | – | – | – | – | – | 0.82 | Drug metabolism [18]: Metabolite detected
CC(=O)O[C@H]1C(=O)[C@@]2(C)[C@H]([C@H](OC(=O)c3ccccc3)[C@]3(O)C[C@H](OC(=O)[C@H](O)[C@@H](NC(=O)c4ccccc4)c4ccccc4)C(C)=C1C3(C)C)[C@]1(OC(C)=O)CO[C@@H]1C[C@@H]2O [PACLITAXEL] | – | – | – | 14 | 15 | – | – | – | – | – | – | – | – | Drug metabolism [19]: Metabolite detected; Drug metabolism [20]: Metabolite detected
